CHRM5 agonist: CHRM5 agonism in calcium assay | P08912 | AID 624037 | activation, % at 3 µM | 360,000 compounds, 0.19% hits | CHO-K1 hM5 cells, Fluo-8 calcium fluorescence; 0% DMSO wells, 100% maximal acetylcholine response;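 active means activation above the run's mean over test compounds plus 3 SD, cut at about 23% in these data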;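 further: signal is peak over basal fluorescence ratio across the kinetic read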
Target sequence (P08912 whole entry, looked up): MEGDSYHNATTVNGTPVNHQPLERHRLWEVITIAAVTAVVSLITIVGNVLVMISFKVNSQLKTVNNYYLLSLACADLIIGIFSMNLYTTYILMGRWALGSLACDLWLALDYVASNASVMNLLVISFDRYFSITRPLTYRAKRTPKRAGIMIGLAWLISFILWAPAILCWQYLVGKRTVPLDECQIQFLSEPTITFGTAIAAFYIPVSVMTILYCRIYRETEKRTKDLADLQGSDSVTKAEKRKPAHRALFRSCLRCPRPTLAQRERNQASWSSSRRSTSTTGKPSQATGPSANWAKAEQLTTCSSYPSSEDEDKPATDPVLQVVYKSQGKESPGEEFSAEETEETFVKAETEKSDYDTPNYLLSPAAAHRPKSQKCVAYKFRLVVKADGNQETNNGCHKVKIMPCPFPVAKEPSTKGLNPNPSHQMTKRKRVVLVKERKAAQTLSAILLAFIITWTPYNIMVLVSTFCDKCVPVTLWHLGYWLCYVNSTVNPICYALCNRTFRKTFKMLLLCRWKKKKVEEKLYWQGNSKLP
CHRM5 antagonist: antagonists of human muscarinic M5 receptor (CHRM5); CHO-hM5 cells, Fluo-8 calcium fluorescence, ACh EC80; P08912; 360,000 compounds, 0.59% hits; inhibition, % at 3 µM;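 active means inhibition above a per-plate cutoff, the mean of that plate's test compounds plus 3 SD, cut at about 27% in these data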
CHRM5 PAM: potentiates acetylcholine response at human M5 receptor; P08912; CHO-K1 hM5, Fluo-8 calcium, ACh EC20 PAM; 0% = ACh EC20, 100% = ACh EC100; activation, % at 3 µM; 360,000 compounds, 0.3% hits; AID 624038;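 active means activation above the run cutoff, the mean activation of all test compounds plus 3 SD, cut at about 18% in these data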
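Replicates: One well per compound, no replicates | System: Human M5 receptor in CHO-K1 cells | Benchmarks: Low control EC20 acetylcholine (0%), high control EC100 acetylcholine (100%) | Probe or stimulus: Acetylcholine, EC20 level | Times: Fluo-8 loading 80 min at 37 °C plus 30 min room temperature | Signal: Intracellular calcium via Fluo-8 fluorescence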
CHRM4 PAM: CHRM4 positive allosteric modulation; P08173; activation, % at 3 µM; 360,000 compounds, 0.4% hits; CHO-K1 hM4/Gqi5, Fluo-8 calcium fluorescence, ACh EC20; 0% = ACh EC20, 100% = maximal ACh;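 active means activation above its plate's cutoff, the mean activation of sample wells plus 3 SD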
CHRM4 antagonist: blocks acetylcholine activation of human M4 receptor. P08173. CHO-hM4 cells, ACh EC80, Fluo-8 calcium fluorescence. inhibition, % at 3 µM. 360,000 compounds, 0.73% hits. AID 624125;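 active means inhibition above its plate's cutoff, the mean inhibition of sample wells plus 3 SD, cut at about 27% in these data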
CHRM4 agonist: agonists of human muscarinic M4 receptor (CHRM4); P08173; activation, % at 3 µM; 360,000 compounds, 0.14% hits; AID 624127; CHO-K1 hM4/Gqi5, Fluo-8 calcium fluorescence; vehicle 0%, full acetylcholine response 100%;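 active means activation above the run mean over all test wells plus 3 SD, cut at about 32% in these data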;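 further: peak over basal fluorescence ratio per well then scaled between controls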
A number is an active result. The list is not random: actives were taken first. Their share in the collection is about 1.8%.

Screening Cc1cccc(C)c1NC(=O)C(C1CC1)n1c(-c2ccc(=O)[nH]c2)nc2ccccc21 (stereo unspecified) returned CHRM5 agonist inactive, CHRM5 antagonist inactive, CHRM5 PAM 21, CHRM4 PAM inactive, CHRM4 antagonist inactive and CHRM4 agonist inactive.
Screening COc1ccc(NC(=O)c2cc(S(=O)(=O)Nc3ccc(OC)cc3)cs2)cc1 returned CHRM5 agonist inactive, CHRM5 antagonist inactive, CHRM5 PAM inactive, CHRM4 PAM inactive, CHRM4 antagonist inactive and CHRM4 agonist inactive.
For CCOC(=O)c1c(NC(=O)CSc2nnc(-c3ccc(C)cc3)o2)sc(C(C)=O)c1C the results were CHRM5 agonist inactive, CHRM5 antagonist inactive, CHRM5 PAM inactive, CHRM4 PAM inactive, CHRM4 antagonist inactive and CHRM4 agonist inactive.
Screening NC(=O)CC(NC(=O)Cc1cccc2ccccc12)c1ccc(NCC2CC2)c([N+](=O)[O-])c1 (stereo unspecified) returned CHRM5 agonist inactive, CHRM5 antagonist inactive, CHRM5 PAM inactive, CHRM4 PAM inactive, CHRM4 antagonist inactive and CHRM4 agonist inactive.
For O=C(COc1ccccc1)Nc1cccc(-c2nn[nH]n2)c1 the results were CHRM5 agonist inactive, CHRM5 antagonist inactive, CHRM5 PAM inactive, CHRM4 PAM inactive, CHRM4 antagonist inactive and CHRM4 agonist inactive.
Screening COc1ccc(CNC(=O)CC[C@H]2O[C@@H](n3cc(C)c(=O)[nH]c3=O)C[C@@H]2O)cc1 returned CHRM5 agonist inactive, CHRM5 antagonist inactive, CHRM5 PAM inactive, CHRM4 PAM inactive, CHRM4 antagonist inactive and CHRM4 agonist inactive.
Screening O=C(COC(=O)CNC(=O)c1ccc(Br)o1)Nc1ccc2c(c1)OCCO2 returned CHRM5 agonist inactive, CHRM5 antagonist inactive, CHRM5 PAM inactive, CHRM4 PAM inactive, CHRM4 antagonist inactive and CHRM4 agonist inactive.
Screening CNC(=O)c1nnsc1S(=O)c1ccc(Cl)cc1 (stereo unspecified) returned CHRM5 agonist inactive, CHRM5 antagonist inactive, CHRM5 PAM inactive, CHRM4 PAM inactive, CHRM4 antagonist 28.3 and CHRM4 agonist inactive.
CC(=O)NC(C)(c1ccccc1)c1nc(-c2cccc(F)c2)cs1 (stereo unspecified) was read as CHRM5 agonist inactive, CHRM5 antagonist inactive, CHRM5 PAM inactive, CHRM4 PAM inactive, CHRM4 antagonist inactive and CHRM4 agonist inactive.
CN(C)CCCOC(=O)c1ccccc1Cl was read as CHRM5 agonist inactive, CHRM5 antagonist inactive, CHRM5 PAM inactive, CHRM4 PAM inactive, CHRM4 antagonist inactive and CHRM4 agonist inactive.
C[C@H]1CN([C@@H](C)CO)C(=O)Cc2cc(NC(=O)CCC(F)(F)F)ccc2O[C@H]1CN(C)S(=O)(=O)c1ccc(Cl)cc1 was read as CHRM5 agonist inactive, CHRM5 antagonist inactive, CHRM5 PAM inactive, CHRM4 PAM inactive, CHRM4 antagonist 36 and CHRM4 agonist inactive.
For CCN(CC)CCSc1nc2ccccc2n1Cc1ccccc1 the results were CHRM5 agonist inactive, CHRM5 antagonist 40, CHRM5 PAM inactive, CHRM4 PAM inactive, CHRM4 antagonist 36 and CHRM4 agonist inactive.
Cc1ccc(NC(=O)Nc2cccc([N+](=O)[O-])c2)cc1F was read as CHRM5 agonist inactive, CHRM5 antagonist 27.6, CHRM5 PAM inactive, CHRM4 PAM inactive, CHRM4 antagonist inactive and CHRM4 agonist inactive.
COc1cc(/C=C2/C(=N)N3C(=NC2=O)SN=C3S(C)(=O)=O)ccc1OS(=O)(=O)c1ccc(C)cc1 was read as CHRM5 agonist inactive, CHRM5 antagonist inactive, CHRM5 PAM inactive, CHRM4 PAM inactive, CHRM4 antagonist inactive and CHRM4 agonist inactive.
Screening O=C(CSc1nnnn1-c1cccc(F)c1)NC1CC1 returned CHRM5 agonist inactive, CHRM5 antagonist inactive, CHRM5 PAM 19, CHRM4 PAM inactive, CHRM4 antagonist inactive and CHRM4 agonist inactive.
Screening NC1=NC(=O)CC(C(=O)NCc2ccccc2)S1 (stereo unspecified) returned CHRM5 agonist inactive, CHRM5 antagonist inactive, CHRM5 PAM inactive, CHRM4 PAM 16, CHRM4 antagonist inactive and CHRM4 agonist inactive.
For O=C(NCc1ccccc1Cl)c1ccc2nc([C@H]3C[C@H](O)[C@@H](CO)O3)[nH]c2c1 the results were CHRM5 agonist inactive, CHRM5 antagonist inactive, CHRM5 PAM inactive, CHRM4 PAM inactive, CHRM4 antagonist inactive and CHRM4 agonist inactive.

Screening data deposited in PubChem BioAssay by The Scripps Research Institute Molecular Screening Center.
